≈ marks a conversion by molar mass, not a printed value.
Experiments:
[1] = tested on: Mycobacterium tuberculosis; experiment: microbe, parasite or virus in culture; settings: H37Rv
[2] = tested on: Mycobacterium tuberculosis; experiment: microbe, parasite or virus in culture; settings: Mt103
[3] = tested on: Mycobacterium tuberculosis; experiment: Antimycobacterial activity against wild-type Mycobacterium tuberculosis H37Rv ATCC 25618 expressing VV16 plasmid by colorimetric resazurin microtiter assay; type: functional
Outline: (§1)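 Resazurin colorimetric microtiter MIC in 7H9-ADC broth with 2% DMSO at 37°C; strains carry empty pVV16 or pVVethA complementation vector; ISO tested up to 40 μg/ml, highest soluble level.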

[4] = tested on: Mycobacterium tuberculosis H37Rv; experiment: Inhibition of Mycobacterium tuberculosis H37Rv recombinant DesA3-mediated unsaturated fatty acid synthesis using Mycobacterium smegmatis MC2155 membrane and partially purified EthA as cofactors assessed as palmitoleic acid levels relative to control; design: scale not given: the % may be the effect or the level left
Outline: (§2)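 Cell-free desaturation: 0.5 mg M. smegmatis membrane protein, 3 μg His-tagged DesA3 purified from M. smegmatis, 500 μM palmitoyl-CoA, 1 mM NADPH, ±6 μg purified EthA, ISO 0 or 10 μg/ml final, 25 mM Tris-HCl pH 7.5; 75 min at 30°C; chloroform:methanol extraction, methyl esters, GC relative percentages.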

[5] = tested on: Mycobacterium tuberculosis; experiment: Antimycobacterial activity against Mycobacterium tuberculosis isolate Mt103 expressing VV16 plasmid by colorimetric resazurin microtiter assay; type: functional
Outline: as §1

[6] = tested on: Mycobacterium tuberculosis H37Rv; experiment: Inhibition of Mycobacterium tuberculosis H37Rv recombinant DesA3-mediated unsaturated fatty acid synthesis using Mycobacterium smegmatis MC2155 membrane and partially purified EthA as cofactors assessed as palmitic acid levels relative to control; design: scale not given: the % may be the effect or the level left
Outline: as §2

[7] = tested on: Mycobacterium tuberculosis H37Rv; experiment: Inhibition of Mycobacterium tuberculosis H37Rv recombinant DesA3-mediated unsaturated fatty acid synthesis using Mycobacterium smegmatis MC2155 membrane and partially purified EthA as cofactors assessed as oleic acid levels relative to control; design: scale not given: the % may be the effect or the level left
Outline: as §2

[8] = tested on: Mycobacterium tuberculosis H37Rv; experiment: Inhibition of Mycobacterium tuberculosis H37Rv recombinant DesA3-mediated unsaturated fatty acid synthesis using Mycobacterium smegmatis MC2155 membrane and partially purified EthA as cofactors assessed as stearic acid levels relative to control; design: scale not given: the % may be the effect or the level left
Outline: as §2

[9] = tested on: Mycobacterium tuberculosis H37Rv; experiment: Inhibition of Mycobacterium tuberculosis H37Rv recombinant DesA3-mediated unsaturated fatty acid synthesis using Mycobacterium smegmatis MC2155 membrane and partially purified EthA as cofactors assessed as tuberculostearic acid levels relative control; design: scale not given: the % may be the effect or the level left
Outline: as §2

[10] = tested on: Mycobacterium tuberculosis H37Rv; experiment: Inhibition of Mycobacterium tuberculosis H37Rv recombinant DesA3-mediated unsaturated fatty acid synthesis using Mycobacterium smegmatis MC2155 membrane as cofactor assessed as palmitoleic acid levels relative to control; design: scale not given: the % may be the effect or the level left
Outline: as §2

[11] = tested on: Mycobacterium tuberculosis H37Rv; experiment: Inhibition of Mycobacterium tuberculosis H37Rv recombinant DesA3-mediated unsaturated fatty acid synthesis using Mycobacterium smegmatis MC2155 membrane as cofactor assessed as palmitic acid levels relative to control; design: scale not given: the % may be the effect or the level left
Outline: as §2

[12] = tested on: Mycobacterium tuberculosis H37Rv; experiment: Inhibition of Mycobacterium tuberculosis H37Rv recombinant DesA3-mediated unsaturated fatty acid synthesis using Mycobacterium smegmatis MC2155 membrane as cofactor assessed as oleic acid levels relative to control; design: scale not given: the % may be the effect or the level left
Outline: as §2

[13] = tested on: Mycobacterium tuberculosis H37Rv; experiment: Inhibition of Mycobacterium tuberculosis H37Rv recombinant DesA3-mediated unsaturated fatty acid synthesis using Mycobacterium smegmatis MC2155 membrane as cofactor assessed as stearic acid levels relative to control; design: scale not given: the % may be the effect or the level left
Outline: as §2

[14] = tested on: Mycobacterium tuberculosis H37Rv; experiment: Inhibition of Mycobacterium tuberculosis H37Rv recombinant DesA3-mediated unsaturated fatty acid synthesis using Mycobacterium smegmatis MC2155 membrane as cofactor assessed as tuberculostearic acid levels relative to control; design: scale not given: the % may be the effect or the level left
Outline: as §2

Compound | MIC [1] | MIC [2] | MIC [3] | Activity [4] | MIC [5] | Activity [6] | Activity [7] | Activity [8] | Activity [9] | Activity [10] | Activity [11] | Activity [12] | Activity [13] | Activity [14]
CCc1cc(C(N)=S)ccn1 [ETHIONAMIDE] | 5 µg/mL (≈ 30.1 µM) | 5 µg/mL (≈ 30.1 µM) |  |  |  |  |  |  |  |  |  |  |  | 
CC(C)CCOc1ccc(NC(=S)Nc2ccc(OCCC(C)C)cc2)cc1 [TIOCARLIDE] |  |  | 5 µg/mL (≈ 12.5 µM) | 1.9% | 5 µg/mL (≈ 12.5 µM) | 49.8% | 4.4% | 1.1% | 42.8% | 0.1% | 54.1% | 0.1% | 1% | 44.7%

Source: ChEMBL document CHEMBL1137655, “Isoxyl activation is required for bacteriostatic activity against Mycobacterium tuberculosis” (2007)
